According to ChEMBL document CHEMBL1139395 (J Med Chem, 2008):
Values after ≈ are worked out from the molar mass of the structure shown.

Tests used:
[1] = Inhibition of Escherichia coli topoisomerase 4
[2] = system: Haemophilus influenzae; experiment: Antibacterial activity against Haemophilus influenzae ATCC 51907; format: functional
[3] = system: Staphylococcus aureus; experiment: Antibacterial activity against Staphylococcus aureus ATCC 29213 in presence of human serum; format: functional
Method in brief: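 Broth microdilution MIC per CLSI methods (modified), with human serum added to the liquid medium at a final 50% for S. aureus ATCC 29213.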

[4] = system: Streptococcus pneumoniae; experiment: Antibacterial activity against Streptococcus pneumoniae ATCC 10015; format: functional
[5] = target: DNA gyrase (Staphylococcus aureus, UniProt P0A0K8+P20831); experiment: Inhibition of Staphylococcus aureus DNA gyrase; format: protein-complex assay
[6] = Inhibition of Escherichia coli DNA gyrase
[7] = system: Staphylococcus aureus; experiment: Antibacterial activity against Staphylococcus aureus ATCC 29213 in absence of human serum; format: functional
[8] = system: Streptococcus pneumoniae; experiment: Antibacterial activity against Streptococcus pneumoniae ATCC 6303-infeceted Sprague-Dawley rat assessed as reduction in lung bacterial density at 25 mg/kg, po administered twice at 18 and 26 hrs after bacterial challenge measured at 72 hrs postinfection; format: functional
Method in brief: (§1)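 Male Sprague-Dawley rats (185-224 g), anesthetized, infected intratracheally with 0.2 mL (0.9 × 10⁷ CFU) S. pneumoniae ATCC 6303 serotype 3 grown overnight in enriched broth. Oral dosing in D5W at 18 and 26 h postinfection, 10 per group. Lungs homogenized for CFU at 72 h; mean log₁₀ CFU ± SEM against vehicle controls.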

[9] = Half life in Sprague-Dawley rat; format: ADME, organism-based; conditions: in vivo
[10] = system: Streptococcus pneumoniae; experiment: Antibacterial activity against Streptococcus pneumoniae ATCC 6303; format: functional
[11] = system: Staphylococcus aureus; experiment: Antibacterial activity against Staphylococcus aureus ATCC 29213-infected Sprague-Dawley rat assessed as reduction in bacterial density in thigh tissue at 50 mg/kg, iv administered 2 hrs after bacterial challenge measured at 8 hrs postinfection; format: functional
Method in brief: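 Neutropenic male Sprague-Dawley rats (175-200 g); cyclophosphamide ip 150 mg/kg at day -4 and 50 mg/kg at day -1. Infection was 0.2 mL of 1 × 10⁷ CFU/mL S. aureus ATCC 29213 in saline, im into the thigh. Single iv tail-vein bolus at 2 h postinfection, D5W vehicle. Thighs homogenized for CFU 6 h post-dose; 0 h controls taken at 2 h. Mean log₁₀ CFU ± SEM; one-way ANOVA with Dunnett's test.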

[12] = system: Streptococcus pneumoniae; experiment: Antibacterial activity against Streptococcus pneumoniae ATCC 6303-infeceted Sprague-Dawley rat assessed as reduction in lung bacterial density at 50 mg/kg, po administered twice at 18 and 26 hrs after bacterial challenge measured at 72 hrs postinfection; format: functional; method in brief: as §1
[13] = Clearance in Sprague-Dawley rat; format: ADME, organism-based; conditions: in vivo
[14] = Volume of distribution at steady state in Sprague-Dawley rat; format: ADME, organism-based; conditions: in vivo, read-out: Vdss
[15] = Bioavailability in Sprague-Dawley rat; format: ADME, organism-based; conditions: in vivo

Chain of DNA gyrase (P0A0K8 whole entry): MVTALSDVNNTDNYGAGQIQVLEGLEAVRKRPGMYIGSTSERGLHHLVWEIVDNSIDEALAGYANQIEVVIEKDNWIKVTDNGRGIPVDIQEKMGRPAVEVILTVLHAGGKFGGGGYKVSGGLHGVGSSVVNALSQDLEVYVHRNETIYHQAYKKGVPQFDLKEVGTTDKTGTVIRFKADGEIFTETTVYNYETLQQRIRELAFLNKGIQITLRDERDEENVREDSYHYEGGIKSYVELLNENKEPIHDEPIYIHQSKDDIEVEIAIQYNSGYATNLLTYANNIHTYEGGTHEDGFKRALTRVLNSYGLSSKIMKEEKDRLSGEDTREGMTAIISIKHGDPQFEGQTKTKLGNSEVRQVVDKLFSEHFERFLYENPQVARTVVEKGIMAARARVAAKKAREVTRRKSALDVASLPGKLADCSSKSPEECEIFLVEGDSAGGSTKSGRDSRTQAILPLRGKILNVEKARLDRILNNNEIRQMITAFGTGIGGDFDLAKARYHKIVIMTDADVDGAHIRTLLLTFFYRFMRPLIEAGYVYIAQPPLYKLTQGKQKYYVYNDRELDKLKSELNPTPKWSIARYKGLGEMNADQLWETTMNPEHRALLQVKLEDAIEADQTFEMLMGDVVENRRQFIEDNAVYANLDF
Chain of DNA gyrase (P20831 whole entry): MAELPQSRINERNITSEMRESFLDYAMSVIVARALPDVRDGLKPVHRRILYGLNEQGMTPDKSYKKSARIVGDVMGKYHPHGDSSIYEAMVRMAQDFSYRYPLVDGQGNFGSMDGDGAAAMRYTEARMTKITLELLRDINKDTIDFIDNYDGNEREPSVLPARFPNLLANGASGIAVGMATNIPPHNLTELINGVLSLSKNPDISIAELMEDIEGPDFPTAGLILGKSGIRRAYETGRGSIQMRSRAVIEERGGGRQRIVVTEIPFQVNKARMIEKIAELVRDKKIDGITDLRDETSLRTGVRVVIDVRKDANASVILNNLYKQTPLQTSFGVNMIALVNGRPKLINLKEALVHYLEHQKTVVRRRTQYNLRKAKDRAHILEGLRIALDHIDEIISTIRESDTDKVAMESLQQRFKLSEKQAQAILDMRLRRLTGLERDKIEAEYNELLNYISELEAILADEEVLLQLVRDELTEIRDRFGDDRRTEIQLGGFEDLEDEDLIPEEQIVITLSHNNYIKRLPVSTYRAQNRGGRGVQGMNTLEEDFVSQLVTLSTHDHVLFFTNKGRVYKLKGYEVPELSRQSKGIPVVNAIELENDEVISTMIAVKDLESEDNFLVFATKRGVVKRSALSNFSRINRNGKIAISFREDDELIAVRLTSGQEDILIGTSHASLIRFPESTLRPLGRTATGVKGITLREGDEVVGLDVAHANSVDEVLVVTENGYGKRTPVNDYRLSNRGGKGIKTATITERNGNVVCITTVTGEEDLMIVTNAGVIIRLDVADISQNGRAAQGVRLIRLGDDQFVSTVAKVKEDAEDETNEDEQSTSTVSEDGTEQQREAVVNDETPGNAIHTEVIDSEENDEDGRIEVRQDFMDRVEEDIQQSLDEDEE

| SMILES | Ki [1] [nM] | MIC [2] [µg/mL] | MIC [3] [µg/mL] | MIC [4] [µg/mL] | Ki [5] [nM] | Ki [6] [nM] | MIC [7] [µg/mL] | log10cfu [8] | half-life [9] [min] | MIC [10] [µg/mL] | log10cfu [11] | log10cfu [12] | clearance [13] [mL/min/kg] | Vd [14] [L/kg] | bioavailability [15] [%] |
| --- | --- | --- | --- | --- | --- | --- | --- | --- | --- | --- | --- | --- | --- | --- | --- |
| CCNC(=O)Nc1nc2cc(-c3ccn(C)c(=O)c3)cc(-c3ncccc3F)c2[nH]1 | 11 | 0.125 (≈ 0.308 µM) | 0.032 | < 0.008 | 23 | < 4 | 0.016 (≈ 0.0394 µM) |  |  |  |  |  |  |  |  |
| CCNC(=O)Nc1nc2cc(-c3cccnc3)cc(-c3ccccn3)c2[nH]1 | 14 | 2 (≈ 5.58 µM) | 2 | 0.004 (≈ 0.0112 µM) | 7 | < 4 | 0.031 (≈ 0.0865 µM) |  |  |  |  |  |  |  |  |
| CCNC(=O)Nc1nc2cc(-c3cccnc3)c(F)cc2[nH]1 | 680 | 16 (≈ 53.5 µM) | 16 | 0.25 (≈ 0.835 µM) | 38 | 33 | 1 (≈ 3.34 µM) |  |  |  |  |  |  |  |  |
| CCNC(=O)Nc1nc2cc(-c3cccnc3)c(C)cc2[nH]1 | 1400 | 16 (≈ 54.2 µM) | > 16 | 0.5 (≈ 1.69 µM) | 85 | 61 | 16 (≈ 54.2 µM) |  |  |  |  |  |  |  |  |
| CCNC(=O)Nc1nc2cc(-n3cnc(C(=O)NC4CC4)c3)cc(-n3cccn3)c2[nH]1 | 12 | 0.25 (≈ 0.596 µM) | 4 | 0.003 (≈ 0.00715 µM) | 10 | < 4 | 0.5 (≈ 1.19 µM) |  |  |  |  |  |  |  |  |
| CCNC(=O)Nc1nc2cc(-c3cncnc3)ccc2[nH]1 | 1100 | 2 (≈ 7.08 µM) | 4 | 0.5 (≈ 1.77 µM) | 49 | 20 | 4 (≈ 14.2 µM) |  |  |  |  |  |  |  |  |
| CCNC(=O)Nc1nc2cc(-c3cccnc3)cc(-c3cccnc3)c2[nH]1 | 1300 | > 16 | 16 | 0.5 (≈ 1.4 µM) | 17 | 6 | 4 (≈ 11.2 µM) |  |  |  |  |  |  |  |  |
| CCNC(=O)Nc1nc2cc(-n3cnc(C(=O)NC4CC4)c3)c(F)cc2[nH]1 | 78 | 4 (≈ 10.8 µM) | 8 | 0.063 (≈ 0.17 µM) | 10 | < 4 | 4 (≈ 10.8 µM) |  |  |  |  |  |  |  |  |
| CCNC(=O)Nc1nc2cc(-n3cnc(C(=O)NC4CC4)c3)cc(-c3ccccn3)c2[nH]1 | 7 | 0.125 (≈ 0.29 µM) | 0.25 | 0.002 (≈ 0.00465 µM) | 12 | < 4 | 0.063 (≈ 0.146 µM) |  |  |  |  |  |  |  |  |
| CCNC(=O)Nc1nc2cc(-c3cccnc3)cc(C(=O)OC)c2[nH]1 | 35 | 0.5 (≈ 1.47 µM) | 0.5 | 0.016 (≈ 0.0471 µM) | 8 | < 4 | 0.063 (≈ 0.186 µM) |  |  |  |  |  |  |  |  |
| CCNC(=O)Nc1nc2cc(-c3cccnc3)ccc2[nH]1 | 2300 | 16 (≈ 56.9 µM) | > 16 | 2 (≈ 7.11 µM) | 130 | 81 | 16 (≈ 56.9 µM) |  |  |  |  |  |  |  |  |
| CCNC(=O)Nc1nc2cc(-c3ccccc3)ccc2[nH]1 | 9500 | > 16 | > 16 | > 16 | 470 | 400 | > 16 |  |  |  |  |  |  |  |  |
| CO[C@@H]1[C@@H](OC(N)=O)[C@@H](O)[C@H](Oc2ccc3c(O)c(NC(=O)c4ccc(O)c(CC=C(C)C)c4)c(=O)oc3c2C)OC1(C)C [NOVOBIOCIN] |  | 0.063 (≈ 0.103 µM) | > 16 | 2 (≈ 3.26 µM) |  |  | 0.125 (≈ 0.204 µM) |  |  |  |  |  |  |  |  |
| CCNC(=O)Nc1nc2cc(-c3cccnc3)cc(-n3cccn3)c2[nH]1 | 46 | 1 (≈ 2.88 µM) | 4 | 0.008 (≈ 0.023 µM) | 15 | < 4 | 0.063 (≈ 0.181 µM) |  |  |  |  |  |  |  |  |
| CCOC(=O)Nc1nc2cc(/C=C/c3ccc(O)cc3)ccc2[nH]1 | > 60000 | > 16 | > 16 | > 16 | 2000 | 20000 | > 16 |  |  |  |  |  |  |  |  |
| CCNC(=O)Nc1nc2cc(-c3cccnc3)cc(-c3ncccc3F)c2[nH]1 | 23 | 1 (≈ 2.66 µM) | 0.5 | 0.004 (≈ 0.0106 µM) | 14 | < 4 | 0.031 (≈ 0.0824 µM) | 4.8 | 42 | 0.008 (≈ 0.0213 µM) | 1.5 | 5.6 | 14.4 | 1.6 | 88.4 |
| CCNC(=O)Nc1nc2cc(-c3cccnc3)c(N3CCCCC3)cc2[nH]1 | 3300 | > 16 | > 16 | 2 (≈ 5.49 µM) | 81 | 120 | 16 (≈ 43.9 µM) |  |  |  |  |  |  |  |  |
| CCNC(=O)Nc1nc2cc(-c3cnc(OC)nc3)c(OC)cc2[nH]1 | 680 | 4 (≈ 11.7 µM) | 8 | 0.125 (≈ 0.365 µM) | 44 | 15 | 2 (≈ 5.84 µM) |  |  |  |  |  |  |  |  |
| CCNC(=O)Nc1nc2cc(-c3cncnc3)cc(-n3cccn3)c2[nH]1 | 58 | 0.25 (≈ 0.718 µM) | 0.25 | < 0.008 | 16 | < 4 | 0.031 (≈ 0.089 µM) |  |  |  |  |  |  |  |  |
| CCNC(=O)Nc1nc2cc(-c3cccnc3)cc(OCc3ccccc3)c2[nH]1 | 390 | > 16 | > 16 | 1 (≈ 2.58 µM) | 35 | 18 | 2 (≈ 5.16 µM) |  |  |  |  |  |  |  |  |
| CC(=O)NC[C@H]1CN(c2ccc(N3CCOCC3)c(F)c2)C(=O)O1 [LINEZOLID] |  |  |  |  |  |  |  | 2.5 |  | 0.4 (≈ 1.19 µM) |  | 5.9 |  |  |  |
| CCNC(=O)Nc1nc2cc(-c3cccnc3)c(OC)cc2[nH]1 | 3500 | > 16 | > 16 | 2 (≈ 6.42 µM) | 190 | 130 | 16 (≈ 51.4 µM) |  |  |  |  |  |  |  |  |
| CCNC(=O)Nc1nc2cc(-c3cccnc3)cc(C(=O)NC)c2[nH]1 | 150 | 16 (≈ 47.3 µM) | > 16 | 0.063 (≈ 0.186 µM) | 26 | 5 | 16 (≈ 47.3 µM) |  |  |  |  |  |  |  |  |
